Screens as filed in PubChem BioAssay.
Hits are enriched below; roughly 5.3% of the tested compounds scored in any of these assays.
T cruzi repl = blocks replication of Trypanosoma cruzi; T. cruzi beta-gal in NIH3T3, luminescence, 90 h; inhibition, % (no concentration beside the values); 300,000 compounds, 1.4% hits;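 active = mean inhibition across valid replicates above about 55%, limit read from the data; inconclusive = mean below that limit but half or more replicates reach it; inactive = mean below it, under half of replicates reach it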;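 note: signal also drops with host cell toxicity which is not excluded here; higher percent means less beta-gal luminescence so fewer parasites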
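Assay system: NIH/3T3 fibroblasts plus reporter T. cruzi. Amount: NIH/3T3 cells, 5,000 per well. Buffer or medium: DMEM, 2% fetal bovine serum. Doses: compound pinned at 50 nL/well, DMSO. Schedule: ≥90 h infection period, 3 h prior cell attachment. Signal: luminescent β-galactosidase signal after 60 min lysis. Read-out: parasite load inhibition, %.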
Beta apoptosis = blocks beta cell apoptosis; INS-1E cytokine-induced death, ATP luminescence, 48 h; percent of positive-control rescue, neutral wells zero; protection from apoptosis, % (concentration not given with the values); 300,000 compounds, 0.8% hits;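 active = Every replicate reaches about 75%, or at least half do and their mean reaches it too, limit read from the data; inconclusive = At least half of replicates reach the limit but their mean does not; inactive = Under half of replicates reach the limit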;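 note: higher means more ATP so stronger rescue from cytokine killing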
CSC inhib = blocks cancer stem cells; inhibition, % at 7.5 µM; cancer stem cell-like cells viability, luminescence; AID 2717; 300,000 compounds, 1.1% hits; in the data active = inhibition above about 75%; inconclusive = no clear call, values can overlap the other calls; tested in HMLE shEcad cells
Calb FLC = C. albicans growth modulation with fluconazole. growth inhibition, % (concentration not given with the values). 300,000 compounds, 0.57% hits. C. albicans CaCi-2 + fluconazole, Alamar Blue growth, 48 h. AID 1979;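 active = growth inhibition above about 58% in most replicates, limit read from the data, passing the limit was not always enough; inconclusive = exactly half the replicates above a set limit; inactive = most replicates below a set limit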;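 note: all wells also contain fluconazole at 8 µg/ml as a sub-toxic cotreatment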
Mdm2-MdmX inh = disrupts the human Mdm2-MdmX interaction; SaOS-2 split-luciferase Mdm2/MdmX complementation, luminescence; O15151+Q00987; 330,000 compounds, 3% hits; inhibition, % at 8 µM; AID 485346;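 active = inhibition of at least 50% at 8 µM in the primary screen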
Target sequence (O15151 whole entry, looked up): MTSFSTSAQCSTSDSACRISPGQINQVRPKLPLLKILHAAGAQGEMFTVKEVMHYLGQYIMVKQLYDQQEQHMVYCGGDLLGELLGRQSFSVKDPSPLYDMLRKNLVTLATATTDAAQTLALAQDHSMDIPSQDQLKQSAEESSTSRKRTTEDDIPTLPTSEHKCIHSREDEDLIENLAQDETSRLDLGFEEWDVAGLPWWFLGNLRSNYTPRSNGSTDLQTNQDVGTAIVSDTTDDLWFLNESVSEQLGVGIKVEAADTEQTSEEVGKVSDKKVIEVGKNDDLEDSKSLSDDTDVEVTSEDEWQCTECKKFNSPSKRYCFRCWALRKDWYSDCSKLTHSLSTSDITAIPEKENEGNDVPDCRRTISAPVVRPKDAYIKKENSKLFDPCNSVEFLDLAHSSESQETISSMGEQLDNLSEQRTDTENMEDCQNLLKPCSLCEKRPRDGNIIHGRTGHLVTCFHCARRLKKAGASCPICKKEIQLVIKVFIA
Target sequence (Q00987 whole entry, looked up): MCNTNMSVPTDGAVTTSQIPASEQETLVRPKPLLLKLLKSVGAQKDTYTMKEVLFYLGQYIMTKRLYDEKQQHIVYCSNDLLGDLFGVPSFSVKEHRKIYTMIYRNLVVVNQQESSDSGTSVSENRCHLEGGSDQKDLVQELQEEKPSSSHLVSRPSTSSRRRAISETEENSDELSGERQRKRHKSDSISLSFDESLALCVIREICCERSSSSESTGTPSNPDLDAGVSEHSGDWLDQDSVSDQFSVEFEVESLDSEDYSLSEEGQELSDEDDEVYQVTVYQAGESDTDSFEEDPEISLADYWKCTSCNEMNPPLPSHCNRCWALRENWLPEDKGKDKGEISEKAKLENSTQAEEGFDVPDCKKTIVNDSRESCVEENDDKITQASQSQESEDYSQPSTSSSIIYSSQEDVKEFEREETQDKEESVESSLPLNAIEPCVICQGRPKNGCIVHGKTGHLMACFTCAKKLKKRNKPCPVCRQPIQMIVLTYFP
NALP3 yeast inh = inhibitors of NALP3 inflammasome in yeast. Yeast reconstituted NLRP3/ASC/caspase-1, beta-gal luminescence, 24 h. inhibition, % at 10 µM. 330,000 compounds, 0.39% hits. AID 2825;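 active = inhibition of 50% or more; inactive = inhibition below 50%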
Mdm2-MdmX conf = confirmation of human Mdm2/MdmX interaction inhibitors; shares compounds with Mdm2-MdmX inh; Mdm2-MdmX binding, luminescent assay; inhibition, % at 8 µM; 10,000 compounds, 55% hits; AID 489028; in the data active = inhibition above about 40%
FLuc counter = counter-screen for Mdm2/MdmX inhibitors: full-length luciferase. shares compounds with Mdm2-MdmX inh. SaOS-2 full-length luciferase counterscreen, luminescence. inhibition, % at 8 µM. 6,200 compounds, 77% hits;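 active = mean inhibition at 8 µM reaching about 37%, which flags the compound as non-specific, limit read from the data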;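 note: p53-null SaOS-2 cells with luciferase driven by a doxycycline-inducible promoter; compound on cells about two nights before reading with doxycycline added after day one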
Numbers stand for hits.

Screening Cc1cccc(C)c1OCC(=O)Nc1cccc(-c2nnc(-c3ccccc3)o2)c1 returned T cruzi repl inactive, Beta apoptosis inactive, Calb FLC inactive, Mdm2-MdmX inh 61.2, NALP3 yeast inh inactive and Mdm2-MdmX conf inactive.
`O=C1/C(=C/c2ccc(Cl)cc2)SC(=S)N1CCC(=O)N1CCCCC1CCO` (centres undefined) gave T cruzi repl inactive, Beta apoptosis inactive, CSC inhib inactive, Calb FLC inactive, Mdm2-MdmX inh inactive and NALP3 yeast inh inactive.
Cc1ccc(OCC(=O)N/N=C\c2c(C)[nH]n(-c3ccccc3)c2=O)c([N+](=O)[O-])c1 was read as T cruzi repl inactive, Beta apoptosis 86.6, CSC inhib inactive, Calb FLC 106.2, Mdm2-MdmX inh 52.4, NALP3 yeast inh inactive and Mdm2-MdmX conf inactive.
`CC(C)C(NC(=O)c1ccc(S(=O)(=O)N2CCOCC2)cc1)c1nc2ccccc2[nH]1` (centres undefined) gave T cruzi repl inactive, Beta apoptosis inactive, CSC inhib inactive, Calb FLC inconclusive, Mdm2-MdmX inh inactive and NALP3 yeast inh inactive.
O=C(N/N=C/c1ccccc1F)c1csc2c1CCCC2 was read as T cruzi repl inactive, Beta apoptosis inactive, CSC inhib inactive, Calb FLC inactive, Mdm2-MdmX inh inactive and NALP3 yeast inh inactive.
O=C(Nc1ccc(O)c2c(=O)cc(-c3cccc(Cl)c3)oc12)c1cccc(Cl)c1 was read as T cruzi repl inactive, CSC inhib inactive, Calb FLC inactive, Mdm2-MdmX inh 80.7, NALP3 yeast inh inactive and Mdm2-MdmX conf inactive.
O=C(Nc1cccc([N+](=O)[O-])c1)C1CC(=O)N(Cc2ccccc2)C1 (centres undefined) was read as T cruzi repl inactive, Beta apoptosis inactive, CSC inhib inactive, Calb FLC inactive, Mdm2-MdmX inh inactive and NALP3 yeast inh inactive.
For Oc1c(C(Nc2nc3ccccc3s2)c2ccco2)ccc2cccnc12 (centres undefined) the results were T cruzi repl inconclusive, Beta apoptosis 103.3, CSC inhib 119.6, Calb FLC inconclusive, Mdm2-MdmX inh 60.5, NALP3 yeast inh inactive, Mdm2-MdmX conf 85.3 and FLuc counter 42.0.
COc1cccc(/C=C2\SC(=S)N(NS(=O)(=O)c3ccc(C)cc3)C2=O)c1OC was read as T cruzi repl inactive, Beta apoptosis inactive, CSC inhib inactive, Calb FLC inactive, Mdm2-MdmX inh inactive and NALP3 yeast inh inactive.
`Cc1cccc(-n2c(O)c(C=Nc3ccc(O)cc3)c3ccccc3c2=O)n1` gave T cruzi repl inactive, Beta apoptosis inactive, CSC inhib inactive, Calb FLC inactive, Mdm2-MdmX inh inactive and NALP3 yeast inh inactive.
For O=C(COc1ccccc1)NC(=S)N1CCc2ccccc21 the results were T cruzi repl inactive, Beta apoptosis inactive, CSC inhib inactive, Calb FLC inactive, Mdm2-MdmX inh inactive and NALP3 yeast inh inactive.
`CCOC(=O)c1ccc(NC(=S)N(CCN(C)C)Cc2cccs2)cc1` gave T cruzi repl inactive, Beta apoptosis inactive, CSC inhib inactive, Calb FLC inconclusive, Mdm2-MdmX inh 75.8, NALP3 yeast inh inactive, Mdm2-MdmX conf 46.3 and FLuc counter 60.6.
`CCCCC(CCC(=O)Nc1cccc([N+](=O)[O-])c1)C(=O)O` (centres undefined) gave T cruzi repl inactive, Beta apoptosis inactive, CSC inhib inactive, Calb FLC inactive, Mdm2-MdmX inh inactive and NALP3 yeast inh inactive.
For CCn1cc(CN2CCCC(CO)(Cc3ccc(F)cc3)C2)c2ccccc21 (centres undefined) the results were T cruzi repl inactive, Beta apoptosis inactive, CSC inhib inactive, Calb FLC inactive, Mdm2-MdmX inh inactive and NALP3 yeast inh inactive.
`Cc1cc(C)n(-c2nc3nonc3nc2Nc2cccc(C)c2C)n1` gave T cruzi repl inactive, Beta apoptosis inactive, CSC inhib inactive, Calb FLC inactive, Mdm2-MdmX inh 51, NALP3 yeast inh inactive and Mdm2-MdmX conf inactive.
For Cc1ccc(NC(=O)c2nc[nH]c2C(=O)NCCCNC(=O)c2[nH]cnc2C(=O)Nc2ccc(C)cc2)cc1 the results were Beta apoptosis inactive, CSC inhib 112.9, Mdm2-MdmX inh 67.6, NALP3 yeast inh inactive and Mdm2-MdmX conf inactive.
Screening Cc1ccc2nc(/C(C#N)=C/c3cn[nH]c3-c3ccc(F)cc3)[nH]c2c1 returned T cruzi repl inactive, Beta apoptosis inactive, CSC inhib inactive, Calb FLC inactive, Mdm2-MdmX inh 66, NALP3 yeast inh inactive, Mdm2-MdmX conf 57 and FLuc counter 48.
Cc1ccc(OCC(=O)N2N=C(c3ccc(Cl)cc3)CC2c2ccco2)c([N+](=O)[O-])n1 (centres undefined) was read as T cruzi repl inactive, Beta apoptosis inactive, CSC inhib inactive, Calb FLC inactive, Mdm2-MdmX inh inactive and NALP3 yeast inh inactive.
Cc1cccc(OCCn2c(NC(=O)c3ccco3)nc3ccccc32)c1 was read as T cruzi repl 59.7, Beta apoptosis inactive, CSC inhib inactive, Calb FLC inactive, Mdm2-MdmX inh 51.0, NALP3 yeast inh inactive, Mdm2-MdmX conf 40.7 and FLuc counter 59.3.
`C/C(=N\NC(=O)c1nnn(-c2nonc2N)c1-c1cccs1)c1cccc(O)c1` gave T cruzi repl inactive, Beta apoptosis inactive, CSC inhib inactive, Calb FLC inactive, Mdm2-MdmX inh inactive and NALP3 yeast inh inactive.
`COc1ccc([C@@H]2C[C@H]3CN(Cc4ccccc4OC)C(=O)[C@]34CCCN24)cc1C` gave T cruzi repl inactive, Beta apoptosis inactive, CSC inhib inactive, Calb FLC inactive, Mdm2-MdmX inh inactive and NALP3 yeast inh inactive.
`COc1ccc(/C=c2\s/c(=C(/C#N)C(=O)NCc3ccco3)n(-c3ccccc3)c2=O)cc1` gave T cruzi repl inactive, Beta apoptosis inactive, CSC inhib inactive, Calb FLC inactive, Mdm2-MdmX inh 68, NALP3 yeast inh inactive and Mdm2-MdmX conf inactive.
Cc1ccc(NCC(=O)N/N=C\c2cccc(O)c2)cc1 was read as T cruzi repl inactive, Beta apoptosis inactive, CSC inhib inactive, Calb FLC inactive, Mdm2-MdmX inh inactive and NALP3 yeast inh inactive.
CC(C)C[C@H](NC(=O)c1nc[nH]c1C(=O)NC(c1ccccc1)c1ccccc1)C(=O)OC(C)(C)C was read as T cruzi repl inactive, Beta apoptosis inactive, CSC inhib 97, Calb FLC inactive, Mdm2-MdmX inh 89, NALP3 yeast inh inactive and Mdm2-MdmX conf inactive.
Screening Cc1cc(SC#N)cc(C)c1NC(=O)CCl returned T cruzi repl inactive, Beta apoptosis inactive, CSC inhib inactive, Calb FLC inactive, Mdm2-MdmX inh 58.6, NALP3 yeast inh inactive, Mdm2-MdmX conf 49.1 and FLuc counter inactive.
